Experimental data as given in ChEMBL document CHEMBL5236592, “Induction of Ferroptosis in Glioblastoma and Ovarian Cancers by a New Pyrrole Tubulin Assembly Inhibitor” (J Med Chem, 2022).

Target: Tubulin (Homo sapiens) (UniProt P68371+Q9H4B7+P0DPH7+P68366+Q13509+Q71U36+P04350+Q3ZCM7+P07437+P68363+Q9BQE3+Q6PEY2+Q13885+Q9BVA1+Q9BUF5)
Assay: Inhibition of [3H]colchicine binding to tubulin (unknown origin) at 1 uM incubated for 10 mins relative to control
Format: protein-complex assay
How it was run: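 Tubulin at 1.0 μM mixed with 5.0 μM [3H]colchicine and inhibitor at 1.0 μM, incubated 10 min at 37 °C.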

Row | SMILES | inhibition [%]
1 | COc1cc(C(=O)c2cn(-c3ccccn3)cc2-c2ccccc2)cc(OC)c1OC | 69
2 | COc1cc(C(=O)c2cn(-c3ccccn3)cc2-c2ccco2)cc(OC)c1OC | 66
